# Screens: PubChem BioAssay, Broad Institute
# IDH1 mut inh = inhibitors of IDH1 R132H reductase, primary screen, biochemical, plate reader, single point; diaphorase/resazurin fluorescence, 60 min; Isocitrate dehydrogenase [NADP] cytoplasmic (Homo sapiens), O75874; hit rate 0.18% among 70,000; inhibition, % at 10 µM; AID 624101, 2012; in the data active = inhibition above about 34%; inconclusive = no clear call, values can overlap the other calls; inactive = below about 11%
# Target sequence (O75874 whole entry R132H): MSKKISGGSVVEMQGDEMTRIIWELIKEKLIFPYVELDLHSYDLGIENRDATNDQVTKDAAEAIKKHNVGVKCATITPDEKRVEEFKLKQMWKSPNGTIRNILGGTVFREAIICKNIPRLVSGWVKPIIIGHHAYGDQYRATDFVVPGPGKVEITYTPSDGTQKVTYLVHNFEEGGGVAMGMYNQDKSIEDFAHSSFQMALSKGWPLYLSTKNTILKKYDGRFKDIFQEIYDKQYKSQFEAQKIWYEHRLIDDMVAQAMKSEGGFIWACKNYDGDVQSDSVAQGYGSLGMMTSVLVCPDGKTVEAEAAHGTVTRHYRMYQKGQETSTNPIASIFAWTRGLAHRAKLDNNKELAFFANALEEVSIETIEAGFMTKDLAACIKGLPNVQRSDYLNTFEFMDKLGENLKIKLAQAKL
# KDM4C inh = inhibitors of GASC-1 (KDM4C) histone demethylase, primary screen, biochemical, single concentration HTS | GST-KDM4C 2-372, H3K9me3 peptide, LANCE TR-FRET | inhibition, % at 12.5 µM | AID 720574, 2013 | Lysine-specific demethylase 4C (Homo sapiens), Q9H3R0 | hit rate 0.15% among 96,000;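 active = mean replicate inhibition above about 25%, with at least 55% of replicates also reaching it, limit read from the data, passing the limit was not always enough; inconclusive = only one of those two conditions met; inactive = neither condition met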
# Target sequence (Q9H3R0 2-372 limits assumed): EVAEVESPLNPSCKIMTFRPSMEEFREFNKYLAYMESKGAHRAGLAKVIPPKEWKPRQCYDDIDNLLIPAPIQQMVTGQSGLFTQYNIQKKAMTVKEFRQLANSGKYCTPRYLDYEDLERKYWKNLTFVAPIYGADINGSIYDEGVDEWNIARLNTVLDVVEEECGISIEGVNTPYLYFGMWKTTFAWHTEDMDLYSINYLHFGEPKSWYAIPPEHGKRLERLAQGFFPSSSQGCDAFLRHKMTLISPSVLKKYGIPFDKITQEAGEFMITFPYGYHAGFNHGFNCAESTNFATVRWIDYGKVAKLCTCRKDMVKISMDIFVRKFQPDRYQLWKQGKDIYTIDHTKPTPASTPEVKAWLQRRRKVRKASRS
#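 reagent = H3K9me3 peptide substrate, Fe(II), 2-oxoglutarate | system = GST-tagged GASC-1 (JMJD2C) catalytic fragment, aa 2-372 | amount = enzyme final amount 10 nM | read-out = Fall in 671/618 emission ratio as inhibition | medium = HEPES buffer, pH 7.5, plus ascorbate | schedule = 30 min reaction, 60 min detection, RT | measured by = LANCE TR-FRET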
# T cruzi growth-1 = T. cruzi intracellular proliferation inhibitors, primary screen, cell-based, beta-gal Tulahuen parasites, NIH3T3 host, luminescence. inhibition, % at 8.34 µM. T. cruzi beta-gal in NIH3T3, GalScreen luminescence, 90 h. hit rate 5.9% among 77,000;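 active = mean inhibition above about 93%, with at least 55% of replicates each passing it, limit read from the data, passing the limit was not always enough; inconclusive = only one of those two conditions holds; inactive = neither condition holds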
# T cruzi growth-2 = T. cruzi intracellular proliferation inhibitors, confirmation, cell-based, NIH3T3 host, beta-gal parasite, luminescence, cherry-pick; inhibition, % at 8.35 µM; hit rate 72% among 5,600; shares compounds with T cruzi growth-1; T. cruzi beta-gal in NIH3T3, GalScreen luminescence, 90 h;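 active = mean replicate inhibition above about 95% and at least 55% of replicates individually reaching it, limit read from the data; inconclusive = only one of the two criteria is met; inactive = neither criterion is met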
# T cruzi growth-3 = inhibitors of intracellular T. cruzi replication, confirmation, NIH3T3 host cells, beta-gal parasites, cherry-pick, set 2. AID 651740, 2012. shares compounds with T cruzi growth-1. inhibition, % at 2.09 µM. T. cruzi beta-gal in NIH3T3, GalScreen luminescence, 90 h. hit rate 21% among 5,600;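 active = mean inhibition above about 95%, with at least 55% of replicates also reaching it, limit read from the data; inconclusive = meets just one of the two conditions; inactive = meets neither condition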
# 3T3 cytotox = cytotoxicity in mouse NIH/3T3 fibroblasts, confirmation, cytotoxicity control for T. cruzi proliferation inhibitor project, cell-based, cherry-pick, single point. shares compounds with T cruzi growth-1. NIH/3T3 viability, CellTiter-Glo ATP luminescence, 90 h. cytotoxicity (signal decrease), % at 8.35 µM. hit rate 14% among 5,600;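 active = mean signal decrease across replicates above about 35% based on untreated-well scatter, with enough replicates individually passing, limit read from the data; inconclusive = no rule stated though some were filed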
# NIH3T3 tox 2 = NIH/3T3 fibroblast cytotoxicity, confirmation, cytotoxicity control, cell-based, cherry-pick, single point, set 2. hit rate 56% among 5,600. shares compounds with T cruzi growth-1. AID 651744, 2012. inhibition, % at 24.9 µM. NIH/3T3 viability, CellTiter-Glo ATP luminescence, 90 h;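 active = mean loss of cell viability signal at or above a set limit, and enough replicates individually reaching it; inconclusive = meets only the mean limit or only the replicate share; inactive = meets neither condition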
# Hits are given with their value; . = inactive; ? = inconclusive; / = no result shown. Shown is part of a subset that was picked to be rich in hits.
SMILES,IDH1 mut inh,KDM4C inh,T cruzi growth-1,T cruzi growth-2,T cruzi growth-3,3T3 cytotox,NIH3T3 tox 2
CN1CCN(C(=O)c2cc3c(c(-c4cccc(-c5ccc(C#N)cc5)c4)n2)[C@@H](CCO)N([S@](=O)C(C)(C)C)C3)CC1,.,.,.,/,/,/,/
COc1ccc([N+](=O)[O-])cc1NC(=O)CCN1CCN(c2cccc(C(F)(F)F)c2)CC1,.,/,/,/,/,/,/
COc1ccc(S(=O)(=O)N(C)CC(=O)Nc2ccc(Br)cc2F)cc1C,.,/,/,/,/,/,/
COc1ccc(-c2ccc3n(c2=O)C[C@H]2[C@H](CO)[C@@H](C(=O)N(C)C)N(CC4CC4)[C@@H]32)cc1,/,.,103,.,.,.,.
CC(=O)c1cccc(NC(=O)Nc2nn(Cc3c(F)cccc3Cl)cc2Br)c1,.,/,/,/,/,/,/
C[C@@H]1CN([C@@H](C)CO)C(=O)c2cc(C#Cc3ccccn3)cnc2O[C@@H]1CN(C)Cc1cncnc1,.,.,?,104,.,.,.
C[C@H](CO)N1C[C@H](C)[C@@H](CN(C)C)Oc2cc(-c3cccc(C#N)c3)ccc2S1(=O)=O,.,.,.,/,/,/,/
CC(C)NC[C@H]1[C@@H](c2ccc(C3=CCCCC3)cc2)[C@@H](CO)N1C(=O)NC(C)C,/,.,?,102,.,39,104
Cc1ccc([N+](=O)[O-])cc1N(CC(=O)Nc1ccc(I)cc1)S(C)(=O)=O,.,/,/,/,/,/,/
Cc1cccc(S(=O)(=O)N2CC[C@@H]3[C@H](CO)Nc4ccc(-c5ccccc5F)cc4[C@@H]32)c1,/,.,.,/,/,/,/
CN1c2ccc(-c3ccccc3F)cc2[C@@H]2[C@@H](CCN2S(=O)(=O)c2ccc(F)cc2)[C@H]1CO,/,.,107.6,111.4,.,?,49.5
Cc1ccc(-c2ccc3c(c2)O[C@@H](CN(C)C(=O)Nc2ccc(C(F)(F)F)cc2)[C@H](C)CN([C@@H](C)CO)S3(=O)=O)cc1,.,.,.,/,/,/,/
COc1cccc(S(=O)(=O)N(C)C[C@@H]2Oc3ncc(C#CCN(C)C)cc3C(=O)N([C@@H](C)CO)C[C@H]2C)c1,.,.,103,96,.,.,.
Cc1cc(N(CC(=O)Nc2cc(Cl)ccc2Cl)S(C)(=O)=O)ccc1Br,.,/,/,/,/,/,/
CN1C(=O)c2cc(NC(=O)c3ccc(F)cc3)ccc2OC[C@@H]2O[C@@H](CC(=O)NCC3CCCCC3)CC[C@@H]21,/,.,.,/,/,/,/
C[C@@H]1CN([C@@H](C)CO)S(=O)(=O)c2ccc(C3=CCCCC3)cc2O[C@H]1CN(C)Cc1ccccc1F,/,.,/,/,/,/,/
COc1cccc(S(=O)(=O)N2CCCCN3[C@H](CO)[C@H](c4ccc(C#CC(C)C)cc4)[C@@H]3C2)c1,/,.,.,/,/,/,/
Oc1ccccc1C1=Nc2ccccc2N=C(c2ccc(Cl)cc2)C1,.,/,/,/,/,/,/
Cc1cc(C)c(NC(=O)CN(c2cccc(Br)c2)S(C)(=O)=O)c(C)c1,.,/,/,/,/,/,/
C[C@@H]1CN([C@H](C)CO)S(=O)(=O)c2ccc(C#CC3CC3)cc2O[C@H]1CN(C)C(=O)c1ccccc1,.,.,.,/,/,/,/
C[C@@H]1CN([C@H](C)CO)C(=O)Cc2cc(NC(=O)CCN3CCOCC3)ccc2O[C@H]1CN(C)C(=O)Nc1ccc(F)cc1,.,.,99,.,.,.,.
C[C@@H]1CN([C@H](C)CO)C(=O)Cc2cc(NS(=O)(=O)c3ccc(Cl)cc3)ccc2O[C@H]1CN(C)Cc1ccc2c(c1)OCO2,.,.,113,108,.,.,.
N#C[C@@H]1[C@@H](c2ccc(C#Cc3cccc(F)c3)cc2)[C@H](CO)N1C(=O)C1CCCC1,/,.,97,100,101,.,79
CN(C)CC(=O)N1[C@@H]2c3ccc(-c4ccc(F)cc4)c(=O)n3C[C@@H]2[C@@H](CO)[C@@H]1C(=O)NC1CCCC1,/,.,101,.,.,.,.
COc1cc([N+](=O)[O-])ccc1NC(=O)Nc1nn(Cc2ccc(Cl)c(Cl)c2)cc1Cl,.,/,/,/,/,/,/
SMILES,IDH1 mut inh,KDM4C inh,T cruzi growth-1,T cruzi growth-2,T cruzi growth-3,3T3 cytotox,NIH3T3 tox 2
C[C@H]1CN([C@@H](C)CO)C(=O)c2cc(NC(=O)Cc3cn(C)c4ccccc34)ccc2O[C@@H]1CN(C)Cc1ccncc1,.,.,?,.,.,.,29.8
O=c1ccc2ccc(Oc3ncnc4scc(-c5ccc(F)cc5)c34)cc2o1,.,/,/,/,/,/,/
CN(C)CC(=O)N1[C@H](C#N)[C@@H](c2ccc(C#CC3CC3)cc2)[C@H]1CO,/,.,.,/,/,/,/
O=C(Cc1ccccn1)N1CC(=O)N2[C@H](C1)[C@@H](c1ccc(C#CC3CCCC3)cc1)[C@@H]2CO,/,.,/,/,/,/,/
c1ccc(N=C2SC(=NC3CCCCC3)C3=C2CCCC3)cc1,.,/,/,/,/,/,/
CC(C)CC#Cc1ccc([C@@H]2[C@H]3CN(S(=O)(=O)Cc4ccccc4)CCCCN3[C@H]2CO)cc1,/,.,104,99,105,.,106
CCOC(=O)c1c(NC(=O)c2ccc(C)c(S(=O)(=O)N3CCCC3)c2)sc(C)c1C,.,/,/,/,/,/,/
CN(C)S(=O)(=O)N(CC(=O)Nc1c(F)cccc1F)c1ccccc1,.,/,/,/,/,/,/
C[C@H](CO)N1C[C@H](C)[C@@H](CN(C)Cc2ccc(F)cc2)Oc2cc(C#CC(C)(C)O)ccc2S1(=O)=O,.,.,/,/,/,/,/
COc1ccc(C#Cc2ccc3c(c2)O[C@@H](CN(C)C(=O)NC2CCCCC2)[C@@H](C)CN([C@@H](C)CO)S3(=O)=O)cc1,.,.,?,?,114,.,.
CCOc1ccc(Nc2nc(CSc3nc4ccccc4c(=O)n3-c3ccccc3)cs2)cc1,.,/,/,/,/,/,/
CC(C)CC#Cc1ccc2c(c1)O[C@H](CN(C)C(=O)C1CCC1)[C@@H](C)CN([C@H](C)CO)S2(=O)=O,/,.,.,/,/,/,/
CCc1cnc(N2[C@H](C#N)[C@@H](c3ccc(C#CCC4CCCC4)cc3)[C@@H]2CO)s1,/,.,?,96,106,.,104
COc1ccc(S(=O)(=O)N(C)CC(=O)Nc2cccc(C(F)(F)F)c2)cc1C,.,/,/,/,/,/,/
Cc1ccc(NC(=O)CC2NCCNC2=O)cc1C (stereo unspecified),.,/,/,/,/,/,/
C[C@H](CO)N1C[C@H](C)[C@@H](CN(C)Cc2ccc(Oc3ccccc3)cc2)Oc2c(NC(=O)Nc3ccc(C(F)(F)F)cc3)cccc2C1=O,.,.,129,101,.,.,104
COC(=O)c1ccc(NC(=O)CSc2nc(-c3cccs3)cc(=O)[nH]2)cc1,.,/,/,/,/,/,/
